System: Fibroblast
Assay: Multiplex assay against human fibroblast
Type: toxicity, cell-based
In short: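 Four dyes were applied at seeding to live cells: Hoechst33342, BioTracker Green Microtubule Cytoskeleton Dye, MitoTracker Red and Annexin V Alexa Fluor 680. Imaging after compound addition used a CQ1 microscope at 37°C and 5% CO2. CellPathfinder machine-learning gating then sorted cells into Hoechst high-intensity objects or normal cells, normal cells into healthy, pyknosed or fragmented nuclei, and pyknosed cells into mitotic or apoptotic, with tubulin, mitochondrial-mass and membrane-permeability phenotypes given as per cents of healthy-nucleus cells.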

[1] = 12 h, 1 µM, compound concentration 1 uM, replicate 1
[2] = 12 h, 1 µM, compound concentration 1 uM, replicate 2
[3] = 12 h, 10 µM, compound concentration 10 uM, replicate 1
[4] = 12 h, 10 µM, compound concentration 10 uM, replicate 2
[5] = 24 h, 1 µM, compound concentration 1 uM, replicate 1
[6] = 24 h, 1 µM, compound concentration 1 uM, replicate 2
[7] = 24 h, 10 µM, compound concentration 10 uM, replicate 1
[8] = 24 h, 10 µM, compound concentration 10 uM, replicate 2
[9] = 48 h, 1 µM, compound concentration 1 uM, replicate 1
[10] = 48 h, 1 µM, compound concentration 1 uM, replicate 2
[11] = 48 h, 10 µM, compound concentration 10 uM, replicate 1
[12] = 48 h, 10 µM, compound concentration 10 uM, replicate 2

Structure (SMILES): Cc1nc(Cc2cccc(C(F)(F)F)c2)sc1-c1ccc(C(N)=O)nc1 [TP-024n]
- Population Apoptotic (%) [1]: 59%
- Population Fragmented Nuclei (%) [1]: 16%
- Population Healthy Nuclei (%) [1]: 45%
- Population Hoechst High Intensity Objects (%) [1]: 11%
- Population Membrane Permeable-Phenotype (%) [1]: 23%
- Population Mitochondria Different-Phenotype (%) [1]: 3%
- Population Mitotic Cells (%) [1]: 40%
- Population Normal (%) [1]: 88%
- Population Pyknosed Nuclei (%) [1]: 37%
- Population Tubulin-Different-Phenotype (%) [1]: 33%
- Total Cell Count [1]: 125
- Population Apoptotic (%) [2]: 50%
- Population Fragmented Nuclei (%) [2]: 0%
- Population Healthy Nuclei (%) [2]: 94%
- Population Membrane Permeable-Phenotype (%) [2]: 2%
- Population Mitochondria Different-Phenotype (%) [2]: 18%
- Population Mitotic Cells (%) [2]: 50%
- Population Pyknosed Nuclei (%) [2]: 5%
- Population Tubulin-Different-Phenotype (%) [2]: 16%
- Total Cell Count [2]: 130
- Population Apoptotic (%) [3]: 63%
- Population Fragmented Nuclei (%) [3]: 25%
- Population Healthy Nuclei (%) [3]: 37%
- Population Hoechst High Intensity Objects (%) [3]: 14%
- Population Membrane Permeable-Phenotype (%) [3]: 2%
- Population Mitochondria Different-Phenotype (%) [3]: 16%
- Population Mitotic Cells (%) [3]: 36%
- Population Normal (%) [3]: 86%
- Population Pyknosed Nuclei (%) [3]: 36%
- Population Tubulin-Different-Phenotype (%) [3]: 67%
- Total Cell Count [3]: 150
- Population Apoptotic (%) [4]: 66%
- Population Fragmented Nuclei (%) [4]: 17%
- Population Healthy Nuclei (%) [4]: 67%
- Population Hoechst High Intensity Objects (%) [4]: 4%
- Population Membrane Permeable-Phenotype (%) [4]: 9%
- Population Mitochondria Different-Phenotype (%) [4]: 21%
- Population Mitotic Cells (%) [4]: 33%
- Population Normal (%) [4]: 95%
- Population Pyknosed Nuclei (%) [4]: 14%
- Population Tubulin-Different-Phenotype (%) [4]: 11%
- Total Cell Count [4]: 44
- Population Apoptotic (%) [5]: 46%
- Population Fragmented Nuclei (%) [5]: 17%
- Population Healthy Nuclei (%) [5]: 51%
- Population Hoechst High Intensity Objects (%) [5]: 11%
- Population Membrane Permeable-Phenotype (%) [5]: 31%
- Population Mitochondria Different-Phenotype (%) [5]: 1%
- Population Mitotic Cells (%) [5]: 53%
- Population Normal (%) [5]: 88%
- Population Pyknosed Nuclei (%) [5]: 32%
- Population Tubulin-Different-Phenotype (%) [5]: 29%
- Total Cell Count [5]: 113
- Population Apoptotic (%) [6]: 50%
- Population Fragmented Nuclei (%) [6]: 5%
- Population Healthy Nuclei (%) [6]: 91%
- Population Hoechst High Intensity Objects (%) [6]: 5%
- Population Membrane Permeable-Phenotype (%) [6]: 1%
- Population Mitochondria Different-Phenotype (%) [6]: 7%
- Population Mitotic Cells (%) [6]: 50%
- Population Normal (%) [6]: 95%
- Population Pyknosed Nuclei (%) [6]: 3%
- Population Tubulin-Different-Phenotype (%) [6]: 15%
- Total Cell Count [6]: 126
- Population Apoptotic (%) [7]: 64%
- Population Fragmented Nuclei (%) [7]: 19%
- Population Healthy Nuclei (%) [7]: 57%
- Population Hoechst High Intensity Objects (%) [7]: 13%
- Population Membrane Permeable-Phenotype (%) [7]: 5%
- Population Mitochondria Different-Phenotype (%) [7]: 12%
- Population Mitotic Cells (%) [7]: 35%
- Population Normal (%) [7]: 86%
- Population Pyknosed Nuclei (%) [7]: 23%
- Population Tubulin-Different-Phenotype (%) [7]: 58%
- Total Cell Count [7]: 152
- Population Apoptotic (%) [8]: 44%
- Population Fragmented Nuclei (%) [8]: 14%
- Population Healthy Nuclei (%) [8]: 58%
- Population Hoechst High Intensity Objects (%) [8]: 2%
- Population Membrane Permeable-Phenotype (%) [8]: 25%
- Population Mitochondria Different-Phenotype (%) [8]: 32%
- Population Mitotic Cells (%) [8]: 55%
- Population Normal (%) [8]: 97%
- Population Pyknosed Nuclei (%) [8]: 26%
- Population Tubulin-Different-Phenotype (%) [8]: 22%
- Total Cell Count [8]: 60
- Population Apoptotic (%) [9]: 52%
- Population Fragmented Nuclei (%) [9]: 21%
- Population Healthy Nuclei (%) [9]: 58%
- Population Hoechst High Intensity Objects (%) [9]: 19%
- Population Membrane Permeable-Phenotype (%) [9]: 22%
- Population Mitochondria Different-Phenotype (%) [9]: 1%
- Population Mitotic Cells (%) [9]: 47%
- Population Normal (%) [9]: 80%
- Population Pyknosed Nuclei (%) [9]: 20%
- Population Tubulin-Different-Phenotype (%) [9]: 31%
- Total Cell Count [9]: 116
- Population Apoptotic (%) [10]: 33%
- Population Fragmented Nuclei (%) [10]: 16%
- Population Healthy Nuclei (%) [10]: 80%
- Population Hoechst High Intensity Objects (%) [10]: 11%
- Population Membrane Permeable-Phenotype (%) [10]: 12%
- Population Mitochondria Different-Phenotype (%) [10]: 0%
- Population Mitotic Cells (%) [10]: 66%
- Population Normal (%) [10]: 88%
- Population Pyknosed Nuclei (%) [10]: 3%
- Population Tubulin-Different-Phenotype (%) [10]: 35%
- Total Cell Count [10]: 98
- Population Apoptotic (%) [11]: 77%
- Population Fragmented Nuclei (%) [11]: 19%
- Population Healthy Nuclei (%) [11]: 64%
- Population Hoechst High Intensity Objects (%) [11]: 9%
- Population Membrane Permeable-Phenotype (%) [11]: 11%
- Population Mitochondria Different-Phenotype (%) [11]: 15%
- Population Mitotic Cells (%) [11]: 22%
- Population Normal (%) [11]: 90%
- Population Pyknosed Nuclei (%) [11]: 16%
- Population Tubulin-Different-Phenotype (%) [11]: 44%
- Total Cell Count [11]: 148
- Population Apoptotic (%) [12]: 25%
- Population Fragmented Nuclei (%) [12]: 27%
- Population Healthy Nuclei (%) [12]: 68%
- Population Hoechst High Intensity Objects (%) [12]: 10%
- Population Membrane Permeable-Phenotype (%) [12]: 5%
- Population Mitochondria Different-Phenotype (%) [12]: 7%
- Population Mitotic Cells (%) [12]: 75%
- Population Normal (%) [12]: 89%
- Population Pyknosed Nuclei (%) [12]: 3%
- Population Tubulin-Different-Phenotype (%) [12]: 52%
- Total Cell Count [12]: 124

From ChEMBL document CHEMBL4689842, “EUbOPEN Chemogenomics Library wave 1” (2021)
